High-throughput results from PubChem.
PAFAH1B3 inh = PAFAH1B3 (human) inhibition. Q15102. recombinant PAFAH1B3, FP-rhodamine probe, fluorescence polarization. inhibition, % at 3.39 µM. 340,000 tested, 0.28% active. AID 492972;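 active means inhibition above the screen-wide average of all tested compounds plus 3 SD, cut at about 25% in these data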;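 further: 0% = enzyme with DMSO only and 100% = wells lacking PAFAH1B3 protein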
mABHD4 FP = inhibitors of mouse ABHD4. Q8VD66. purified mABHD4, FP-Rh probe fluorescence polarization. inhibition, % at 8.92 µM. 370,000 tested, 0.54% active;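 active means inhibition exceeding the mean over every tested compound plus 3 SD, cut at about 30% in these data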;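 further: 0% = plate median of compound wells and 100% = S159A mutant with DMSO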
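assay system = mABHD4 protein | compound dosing = single nominal dose of 8.92 µM, 0.89% DMSO final | read-out basis = percent inhibition of probe binding, normalized to plate controls | schedule = Enzyme–compound pre-incubation 45 min, then probe 60 min, both 25 °C | detection = fluorescence polarization, excitation 525 nm, emission 598 nm, BODIPY TMR filters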
PAFAH1B2 inh = blocks human PAF acetylhydrolase 1b catalytic subunit 2; inhibition, % at 3.39 µM; 340,000 tested, 1.2% active; recombinant PAFAH1B2, FP-rhodamine activity probe, fluorescence polarization; P68402; AID 492953;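 active means inhibition above the mean of all tested compounds plus 3 SD, cut at about 24% in these data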;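 further: 0% = enzyme with DMSO and 100% = wells lacking PAFAH1B2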
PAFAH2 FP inh = inhibitors of human PAFAH2. Q99487. recombinant PAFAH2, FP-rhodamine activity probe, fluorescence polarization. inhibition, % at 3.39 µM. 340,000 tested, 0.99% active;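 active means inhibition above the mean over all tested compounds plus 3 SD, cut at about 30% in these data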;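 further: inhibitors block probe labeling of enzyme so polarization drops; 0% = enzyme with DMSO and 100% = wells lacking PAFAH2 protein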
pPAFAH FP inh = inhibitors of human plasma PAF acetylhydrolase (pPAFAH) | recombinant pPAFAH, FP-rhodamine probe fluorescence polarization | inhibition, % at 3.39 µM | 330,000 tested, 1.5% active | AID 463082;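 active means inhibition above the mean inhibition across the screen plus 3 SD, cut at about 25% in these data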;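 further: inhibitors block binding of the rhodamine activity-based probe so polarization drops; 0% = enzyme with DMSO and 100% = wells lacking pPAFAH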
HTRA1 inh = blocks human HTRA1 serine peptidase; Q92743; recombinant HTRA1, FP-rhodamine activity-based probe, fluorescence polarization; inhibition, % at 5.96 µM; 340,000 tested, 0.5% active; AID 504803; in the data active means inhibition above about 36%;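 further: 0% = enzyme with DMSO and 100% = wells lacking enzyme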
Target sequence (Q92743 whole entry, looked up): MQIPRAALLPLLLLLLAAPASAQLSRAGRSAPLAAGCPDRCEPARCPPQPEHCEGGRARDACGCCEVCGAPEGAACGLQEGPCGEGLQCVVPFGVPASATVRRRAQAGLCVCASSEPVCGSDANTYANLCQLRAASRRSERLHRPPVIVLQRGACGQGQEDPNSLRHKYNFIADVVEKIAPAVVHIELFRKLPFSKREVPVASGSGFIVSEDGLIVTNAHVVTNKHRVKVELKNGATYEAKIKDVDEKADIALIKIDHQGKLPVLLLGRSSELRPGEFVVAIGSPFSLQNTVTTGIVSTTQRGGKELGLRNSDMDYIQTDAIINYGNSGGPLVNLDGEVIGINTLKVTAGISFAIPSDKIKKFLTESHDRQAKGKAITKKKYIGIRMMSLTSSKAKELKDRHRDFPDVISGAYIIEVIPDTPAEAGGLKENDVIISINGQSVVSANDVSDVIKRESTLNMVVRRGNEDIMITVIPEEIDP
PAFAH2 FP conf = confirmation of human PAFAH2 inhibitors. 2,300 tested, 65% active. shares compounds with PAFAH2 FP inh. recombinant PAFAH2, FP-rhodamine activity probe, fluorescence polarization. inhibition, % at 3.39 µM;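 active means mean inhibition over three repeats above a set limit taken from the earlier primary screen, cut at about 30% in these data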;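 further: inhibitor blocks binding of rhodamine activity probe so polarization falls; 0% = enzyme with DMSO and 100% = wells lacking PAFAH2 protein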
An asterisk follows results filed as active; / = no result shown; + = active, no number. Shown are actives, neighbours in structure and some others; about 2.8% of the full set was active somewhere.

SMILES	PAFAH1B3 inh	mABHD4 FP	PAFAH1B2 inh	PAFAH2 FP inh	pPAFAH FP inh	HTRA1 inh	PAFAH2 FP conf
Cc1ccc(C(=O)NCC(=O)OCC(=O)Nc2cc(S(=O)(=O)N3CCOCC3)ccc2C)cc1	2	0	4	2	3	3	/
O=C(CSc1ccc(Cl)cc1)Nc1ccc(C2SCCS2)cc1	6	-10	16	5	6	-10	/
O=C(COC(=O)c1c[nH]c2ccccc12)NC1CCCC1	10	2	5	72*	14	2	68*
Cc1ccc(CC#N)c(-c2c(CC#N)ccc(C)c2C)c1C	/	-1	/	/	/	-12	/
O=C(Cc1ccccc1)NCCc1ccc(Cl)cc1Cl	6	/	4	3	-6	-3	/
CCOC(=O)C1C(=O)N(C(=O)c2ccc(OC)cc2)CC1c1ccccc1 (stereo unspecified)	11	2	1	95*	18	1	75*
COc1ccc(-c2nc3ccc(C)cc3c(=O)o2)cc1OC	-2	6	-5	43*	4	-8	42*
CC(=O)Oc1ccccc1/C=C/c1nc2ccccc2c(=O)o1	5	-11	4	86*	2	9	70*
C=C(C)[C@@H]1CC2=C(OC)C(CC=C(C)C)(CC=C(C)C)C(=O)C(C(=O)c3ccccc3)=C2O1	/	-10	/	/	/	/	/
Cc1ccc(NC(=O)Cc2nc(CN(C)CC(=O)Nc3ccc(C)cc3)cs2)cc1	5	12	9	31*	14	-21	16
O=C(COC(=O)CCCN1C(=O)c2cccc3cccc(c23)C1=O)Nc1ccc(Cl)cc1	-13	2	0	48*	6	-29	29
CC(=O)c1c(C)[nH]c(C(=O)OCC(=O)Nc2ccc3c(c2)OCCO3)c1C	5	-9	4	35*	0	-1	20
CCCCC(=O)N1CCC(NS(=O)(=O)c2ccc3c(c2)CCN3C(C)=O)CC1	/	-5	/	/	/	/	/
CCC(C)N(C(=O)CSc1nnc(-c2cc(OC)c(OC)c(OC)c2)o1)C(C)CC (stereo unspecified)	/	-3	/	/	/	/	/
CCOc1ncccc1C(=O)OCC(=O)Nc1cc(S(=O)(=O)N2CCOCC2)ccc1C	0	3	-3	42*	8	1	39*
Cc1ccsc1C(=O)OCC(=O)Nc1ccc(Cl)cn1	12	-2	2	78*	19	-6	48*
COC(=O)[C@]12C[C@H](CC(=O)NCc3ccc(OC)c(OC)c3)C(=O)N(Cc3cccc4ccccc34)C1=C[C@H](C(C)C)O[C@@H]2C1CC1	/	-13	/	/	/	/	/
COC(=O)CCC(=O)OC1(C)C(=O)C2=CN(Cc3ccc4c(c3)OCO4)C(c3ccc(OC)cc3)=CC2=C(Br)C1=O (stereo unspecified)	14	/	5	5	13	29	/
O=c1oc(-c2ccccc2NS(=O)(=O)c2ccc3ccccc3c2)nc2ccccc12	-20	-31	4	36*	-6	-115	40*
CC(C)C(=O)NC(=O)COC(=O)/C=C/c1cccs1	7	-4	2	53*	5	9	42*
O=C(NC1CCCc2c1cnn2-c1ccc(F)cc1F)c1cccs1 (stereo unspecified)	/	-4	/	/	/	/	/
O=C(CCCCCBr)N1CCC(CC2CC(c3ccc(Cl)cc3)=NO2)(C(=O)NCC2CCCCC2)CC1 (stereo unspecified)	9	2	3	1	15	-6	/
CCCNC(=O)C1CCN(S(=O)(=O)c2ccc3c(c2)OCCO3)CC1	5	-1	8	2	0	3	/
CCOc1ccc(S(=O)(=O)/N=C(/Nc2ccc(OC)cc2)c2ccccc2)cc1	8	-13	0	52*	7	-14	41*
O=C(Nc1ccc(F)c(Cl)c1)NC1CC1	2	-13	8	6	7	4	/
SMILES	PAFAH1B3 inh	mABHD4 FP	PAFAH1B2 inh	PAFAH2 FP inh	pPAFAH FP inh	HTRA1 inh	PAFAH2 FP conf
COc1ccc(-c2cc(C(=O)NN=Cc3cccn3C)[nH]n2)cc1	/	3	/	/	/	/	/
CN[C@H]1C[C@H]2c3cc(-c4ccccc4C)ccc3CCN2C[C@H]1[C@H](C)O	/	-4	/	/	/	/	/
O=C(COC(=O)c1cc(-c2cccs2)nn1-c1ccccc1)Nc1cccc([N+](=O)[O-])c1	-6	-6	-4	32*	3	3	39*
CC(=O)Nc1ccc(NC(=O)CC(C)n2ccnc2)cc1 (stereo unspecified)	-3	-3	0	+	3	0	5
Cc1nn(-c2ccccc2)c(C)c1NC(=O)COC(=O)c1ccc(NC(=O)CC#N)cc1	-2	-38	-5	33*	17	-16	24
COc1cccc(-c2nnc(SCC(=O)Nc3ccc(Oc4ccccc4)cc3)n2Cc2ccco2)c1	/	-41	/	/	/	/	/
CCCC(=O)NC(c1ccc(N(C)C)cc1)c1ccc2cccnc2c1O (stereo unspecified)	7	16	1	7	11	35	/
O=C(CCc1ccccc1-c1ccccc1CCNC(=O)c1ccc(F)c(F)c1)NCc1ccccc1	/	3	/	/	/	/	/
Cc1ccc(C(=O)OCC(=O)NC(C)c2ccccc2)s1 (stereo unspecified)	1	-4	1	78*	13	5	69*
C=CCn1c(O)c(C=Nc2ccc(Cc3ccncc3)cc2)c(=O)[nH]c1=S	4	0	7	32*	9	2	21
CCOC(=O)N1CCN(C(=O)C[C@H]2C(=O)N(CCCOC)C3=CCCCC[C@]32C(=O)OC)CC1	/	8	/	/	/	/	/
CCOC(=O)Cc1nc2ccccc2[nH]1	9	1	2	4	20	6	/
C[C@@H]1COc2cccc(N3CCSCC3)c2S(=O)(=O)N1C	/	-3	/	/	/	/	/
O=[N+]([O-])c1cccc(S(=O)(=O)Nc2ccc(S(=O)(=O)N3CCCC3)cc2)c1	5	0	4	7	3	5	/
O=C(COC(=O)/C=C/c1ccc(S(=O)(=O)N2CCOCC2)cc1)Nc1ccc(F)c(F)c1F	3	2	4	33*	5	1	34*
O=C(COC(=O)c1ccccc1C(=O)c1ccc(Cl)cc1)NCc1ccccc1	6	-2	4	34*	4	-12	26
O=C(O/N=C/C1=C(Cl)c2ccccc2CC1)c1ccc(F)cc1	-4	5	15	35*	-1	2	40*
C=CCOc1ccc(/C=C/C(=O)OCC(=O)NCc2cccs2)cc1	-2	-7	-2	38*	4	-5	41*
COC(=O)[C@]12C[C@H](CC(=O)NCc3cccc(C(F)(F)F)c3)C(=O)N(Cc3ccc(Cl)cc3Cl)C1=C[C@H](C(C)(C)C)O[C@@H]2C	/	-6	/	/	/	/	/
Cc1cccc(NC(=O)c2cccc(S(=O)(=O)Nc3ccccc3C(=O)O)c2)c1	6	-11	1	-9	-11	-16	/
